One data set deals with Cytochrome P450 2D6 (Homo sapiens, UniProt P10635). Kind of data set: Inhibition of human recombinant CYP2D6 at 10 uM using beetle D-luciferin as substrate by CYP450-Glo assay. The conditions noted are these: recombinant enzyme. It is filed as ADME. In a few lines:
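Luminescent P450-Glo assay in which recombinant human CYP3A4 or CYP2D6 converts a beetle D-luciferin derivative to D-luciferin. Compound was tested at 1 and 10 µM.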

In data set [1] the target is T1, Quinolone resistance protein NorA (Staphylococcus aureus) (UniProt P0A0J7).
T1 sequence (whole entry): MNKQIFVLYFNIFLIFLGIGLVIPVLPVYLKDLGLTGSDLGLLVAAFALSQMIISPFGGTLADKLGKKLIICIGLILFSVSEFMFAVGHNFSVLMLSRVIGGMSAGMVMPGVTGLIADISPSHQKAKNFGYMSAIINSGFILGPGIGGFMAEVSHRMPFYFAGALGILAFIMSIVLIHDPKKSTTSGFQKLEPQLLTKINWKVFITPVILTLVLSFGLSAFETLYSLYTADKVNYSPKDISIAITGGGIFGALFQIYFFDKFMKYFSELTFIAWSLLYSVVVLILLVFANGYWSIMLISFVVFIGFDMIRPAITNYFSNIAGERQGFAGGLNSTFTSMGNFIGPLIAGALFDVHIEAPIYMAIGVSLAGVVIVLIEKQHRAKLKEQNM
Kind of data set: Inhibition of NorA in Staphylococcus aureus SA-1199B expressing GrlA A116E mutant assessed as synergistic potentiation of ciprofloxacin-induced antimicrobial activity by measuring reduction in ciprofloxacin MIC at 0.78 ug/ml by microdilution method based Checkerboard assay. Background: In broth dilution the organism is exposed to a series of concentrations in liquid medium.

Data set [2] deals with Staphylococcus aureus. Kind of data set: Antimicrobial activity against Staphylococcus aureus SA-1199B expressing wild type norA by microdilution method. It is filed as organism-based. The conditions noted are these: in vivo. The essentials: (§1)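 Broth microdilution MIC per CLSI guidelines. ATCC 25923 is norA wild-type. SA-1199B overexpresses norA and carries an A116E GrlA substitution.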

Data set [3] is described as follows: Cytotoxicity in human HepG2 cells assessed as reduction in cell viability incubated for 24 hrs by ATP bioluminescence assay. The class given is cell-based. The essentials:
(§2)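 Cells were grown to confluence overnight in RPMI 1640 with 10% heat-inactivated fetal calf serum, penicillin and streptomycin. Monolayers were exposed for 24 h at 37 °C to scalar concentrations (0-250 µg/mL). Viability was read by ATP bioluminescence, each concentration in triplicate. CC50 is the concentration reducing cell number by 50% versus untreated controls.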

The test system of data set [4] is Staphylococcus aureus. Nature of the data set: Antimicrobial activity against Staphylococcus aureus ATCC 25923 by microdilution method. It is filed as organism-based. As to conditions: in vivo. The essentials: as §1
Data set [5] deals with T1, Quinolone resistance protein NorA (Staphylococcus aureus). Kind of data set: Inhibition of NorA in Staphylococcus aureus SA-1199B expressing GrlA A116E mutant assessed as synergistic potentiation of ciprofloxacin-induced antimicrobial activity at 0.78 to 100 ug/ml by microdilution method based Checkerboard assay.
For data set [6] the target is unchanged. Nature of the data set: Inhibition of NorA in Staphylococcus aureus SA-K2378 assessed as synergistic potentiation of ciprofloxacin-induced antimicrobial activity at 0.78 to 100 ug/ml by microdilution method based Checkerboard assay.
Data set [7] addresses Quinolone resistance protein NorA (Staphylococcus aureus, UniProt P0A0J7, A116E). Nature of the data set: Inhibition of NorA in Staphylococcus aureus SA-1199B expressing GrlA A116E mutant assessed as reduction in EtBr efflux incubated for 5 mins by fluorescence based assay. The essentials: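 Cells were grown overnight in cation-supplemented Mueller-Hinton broth at 35 °C and subcultured to OD600 0.7–0.8. They were loaded at OD600 0.8 with 25 µM EtBr plus 100 µM CCCP (final) for 20 min at room temperature. Cells were then resuspended in fresh broth with or without compound, 50 µM for the single-point screen or a concentration series for IC50. Fluorescence (ex 485/em 645 nm) was read for 5 min. Inhibition was calculated from the fluorescence decrease versus untreated cells. Biological triplicate, each run twice.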

Data set [8] relates to Staphylococcus aureus. Kind of data set: Synergistic potentiation of ciprofloxacin-induced antimicrobial activity against norA deleted Staphylococcus aureus SA-K1902 at 0.78 to 100 ug/ml by microdilution method based Checkerboard assay. It is filed as functional, organism-based.
Data set [9] concerns the target T1, Quinolone resistance protein NorA (Staphylococcus aureus). Nature of the data set: Inhibition of NorA in Staphylococcus aureus SA-1199B expressing GrlA A116E mutant assessed as minimal potentiating drug concentration causing 8 fold reduction in ciprofloxacin MIC by microdilution method based Checkerboard assay.
Data set [10] has as its system Staphylococcus aureus. Kind of data set: Synergistic potentiation of ciprofloxacin-induced antimicrobial activity against wild type Staphylococcus aureus ATCC 25923 at 0.78 to 100 ug/ml by microdilution method based Checkerboard assay. It is filed as functional, organism-based.
The subject of data set [11] is Staphylococcus aureus. Nature of the data set: Antimicrobial activity against mepA deficient Staphylococcus aureus SA-K2885 by microdilution method. The class given is organism-based. As to conditions: in vivo. In a few lines: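 CLSI broth microdilution MIC of the compound alone in norA-deleted strains. SA-K2885 carries empty pALC2073 and SA-K2886 carries pALC2073-mepA (xyl/tetO promoter). 0.05 µg/mL tetracycline was present throughout to induce.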

Data set [12] relates to Staphylococcus aureus. Nature of the data set: Induction of membrane depolarization in Staphylococcus aureus SA-1199B expressing wild type norA at 1 ug/ml incubated for 30 mikns by DiOC2(3) fluorescent probe based cytofluorimetry. The class given is organism-based. The conditions noted are these: in the assay text read “overexpressing norA” for “expressing wild type norA”. The essentials: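 SA-1199B was grown in MHB at 37 °C to OD600 0.6, washed, and diluted to 1×10^6 CFU/mL in filtered PBS. DiOC2(3) was added at 30 µM final, and compound at 1, 5 or 10 µg/mL for 30 min. CCCP 5 µM final served as positive control. Flow cytometry with 488 nm excitation gave a red/green ratio normalized to the DiOC2(3) blank, expressed as % depolarized versus drug-free control.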

Data set [13] has as its system Staphylococcus aureus. Kind of data set: Synergistic potentiation of ciprofloxacin-induced antimicrobial activity against Staphylococcus aureus SA-1199 at 0.78 to 100 ug/ml by microdilution method based Checkerboard assay. The class given is functional, organism-based.
The nature of data set [14]: Selectivity index, ratio of CC50 for human HepG2 cells to inhibition of NorA in Staphylococcus aureus SA-1199B expressing GrlA A116E mutant assessed as minimal potentiating drug concentration causing 8 fold reduction in ciprofloxacin MIC by microdilution method based Checkerboard assay. It is filed as toxicity. As to conditions: read-out: Selectivity Index. The essentials: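 CC50 cells (HepG2 for […], THP-1 for […]) were grown to confluence in RPMI 1640 with 10% FCS, penicillin and streptomycin. They were exposed 24 h at 37 °C to 0–250 µg/mL. Viability was read by ATP bioluminescence, triplicate. CC50 is the concentration reducing cell number 50% versus untreated.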

A short description of data set [15]: Cytotoxicity in human THP1 cells assessed as reduction in cell viability incubated for 24 hrs by ATP bioluminescence assay. The class given is cell-based, THP-1. In a few lines:
as §2

The subject of data set [16] is Staphylococcus aureus. Nature of the data set: Antimicrobial activity against Staphylococcus aureus SA-1199B expressing wild type norA and co-expressing GrlA A116E mutant by microdilution method. It is filed as organism-based. The conditions noted are these: in vivo. The essentials: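 CLSI broth microdilution MIC of the compound alone. Strains: SA-K1902 (norA deleted), SA-K2378 (SA-K1902 carrying norA plus its promoter on multicopy plasmid pCU1), SA-1199B (norA overexpressing, GrlA A116E).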

≈ marks a conversion by molar mass, not a printed value. Calls of active or inactive are those of the source. No cut-off for these calls is given here. A value given as a limit tells only on which side of the number the result lay.

As usually defined, the CC50 is the concentration giving 50% cytotoxicity. Broadly, the IC50 is the concentration that gives 50% inhibition.

Chain of Cytochrome P450 2D6 (P10635 whole entry): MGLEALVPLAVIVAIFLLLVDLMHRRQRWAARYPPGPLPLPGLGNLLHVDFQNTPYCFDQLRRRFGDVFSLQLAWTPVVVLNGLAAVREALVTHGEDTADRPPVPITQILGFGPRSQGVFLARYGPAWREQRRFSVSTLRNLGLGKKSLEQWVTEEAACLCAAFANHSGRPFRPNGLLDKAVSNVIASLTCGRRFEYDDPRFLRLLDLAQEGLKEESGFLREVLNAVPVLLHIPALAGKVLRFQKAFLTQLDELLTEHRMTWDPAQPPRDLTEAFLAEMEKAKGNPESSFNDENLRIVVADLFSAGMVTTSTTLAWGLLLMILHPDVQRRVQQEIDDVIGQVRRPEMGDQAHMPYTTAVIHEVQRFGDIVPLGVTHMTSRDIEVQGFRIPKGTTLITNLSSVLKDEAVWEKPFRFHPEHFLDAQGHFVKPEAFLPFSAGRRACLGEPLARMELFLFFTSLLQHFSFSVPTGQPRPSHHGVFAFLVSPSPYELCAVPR

Consider `CCCOc1ccc(-c2cc(OCCN3CCc4cc(OC)c(OC)cc4C3)c3cc(OC)c(OC)cc3n2)cc1`, for which the “inhibition (INH)” value at Cytochrome P450 2D6 was “Active”. For the same compound, the fold change (FC) in data set [1] came out at 8. The MIC in the data set on Staphylococcus aureus [2] is more than 100 µg/mL; with Staphylococcus aureus [4] it was more than 100 µg/mL; against Staphylococcus aureus [11] it was 100 µg/mL (≈ 179 µM); against Staphylococcus aureus [16], more than 179 µM. Further, the CC50 at 24 h in data set [3] is 74 µg/mL (≈ 132 µM); in [15], 37 µg/mL (≈ 66.2 µM). Besides, the inhibition result (in data set [5]; in [6]; in the data set on Staphylococcus aureus [13]) was “Active” throughout. In addition, the IC50 in [7] is 1100 nM. For the same compound, in the data set on Staphylococcus aureus [8], the outcome was inactive. Also, the Activity in [9] was 0.78 µg/mL; with Staphylococcus aureus [12], less than 20%. Moreover, in the data set with Staphylococcus aureus [10], the “synergistic potentiation of ciprofloxacin activity” value was “Active”. In addition, the selectivity ratio in data set [14] turned out to be 95.

On to `CCCOc1ccc(-c2cc(OCCN3CCCCC3)c3cc(OC)ccc3n2)cc1`, for which the “inhibition (INH)” value on Cytochrome P450 2D6 is “Active”. In addition, in data set [1], the fold change (FC) stood at 8. Moreover, the MIC in the data set on Staphylococcus aureus [2] is more than 100 µg/mL; in the data set with Staphylococcus aureus [4] it was 50 µg/mL (≈ 119 µM); against Staphylococcus aureus [11], 12.5 µg/mL (≈ 29.7 µM); in the data set with Staphylococcus aureus [16] it was 238 µM (≈ 100 µg/mL). Further, the half-maximal cytotoxic concentration (CC50) at 24 h in data set [3] is 42 µg/mL (≈ 99.9 µM); in data set [15], more than 100 µg/mL. Moreover, the inhibition result (in [5]; in data set [6]; in the data set on Staphylococcus aureus [13]) was “Active” each time. Besides, the IC50 in [7] amounted to 4200 nM. The outcome with Staphylococcus aureus [8] was inactive. Also, the Activity in data set [9] was 0.78 µg/mL; in the data set with Staphylococcus aureus [12] it was less than 10%. Also, in the data set with Staphylococcus aureus [10], the “synergistic potentiation of ciprofloxacin activity” value is “Active”. In addition, the selectivity ratio in [14] turned out to be 50.

(Values after ChEMBL document CHEMBL4145675, “2-Phenylquinoline S. aureus NorA Efflux Pump Inhibitors: Evaluation of the Importance of Methoxy Group Introduction” (J Med Chem, 2018).)
